Biological target: Histamine H3 receptor (Rattus norvegicus, UniProt Q9QYN8)
Experiment: Affinity for histamine H3 receptor in rat cerebral cortex.
Outline: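 Affinity for the H3 receptor measured in an in vitro binding assay by displacement of the radioligand [3H]R-(α)-methylhistamine.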

Chain of Histamine H3 receptor (Q9QYN8 whole entry): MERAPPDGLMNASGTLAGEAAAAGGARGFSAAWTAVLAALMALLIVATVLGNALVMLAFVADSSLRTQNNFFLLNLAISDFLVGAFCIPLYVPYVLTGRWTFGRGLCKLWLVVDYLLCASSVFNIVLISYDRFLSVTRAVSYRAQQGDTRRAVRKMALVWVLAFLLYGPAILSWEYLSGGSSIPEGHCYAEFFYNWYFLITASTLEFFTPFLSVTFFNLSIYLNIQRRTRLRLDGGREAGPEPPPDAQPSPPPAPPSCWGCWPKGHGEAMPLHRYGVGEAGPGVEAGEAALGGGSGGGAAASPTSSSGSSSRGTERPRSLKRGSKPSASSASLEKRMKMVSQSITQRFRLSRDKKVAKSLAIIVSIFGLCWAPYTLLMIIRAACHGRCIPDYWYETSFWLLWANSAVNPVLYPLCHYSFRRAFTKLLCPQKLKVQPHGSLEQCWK

Ic1ccc(COCCCc2c[nH]cn2)cc1 [Iodoproxyfan] was tested, and the Ki was 0.126 nM.

Compound N[C@H](COCC1CCCCC1)Cc1c[nH]cn1 has a Ki of 12.6 nM.

N[C@H](COCc1ccc(I)cc1)Cc1c[nH]cn1 was tested, and the Ki was 251 nM.

N[C@@H](COCC1CCCCC1)Cc1c[nH]cn1 was tested, and the Ki was 158 nM.

N[C@H](CO)Cc1c[nH]cn1 [HISTIDINOL] was tested, and the Ki was 251 nM.

N[C@H](COCc1ccccc1)Cc1c[nH]cn1 showed a Ki of 50.1 nM.

In the case of N[C@@H](COCc1ccc(Br)cc1)Cc1c[nH]cn1, the Ki is reported as 199 nM.

For N[C@H](COCc1ccc(Br)cc1)Cc1c[nH]cn1, the Ki was 79.4 nM.

In the case of COC[C@@H](N)Cc1c[nH]cn1, the Ki is reported as 1250 nM.

In the case of c1ccc(COCCCc2c[nH]cn2)cc1 [proxifan], the Ki is reported as 3.16 nM.

N[C@@H](COCc1ccc(I)cc1)Cc1c[nH]cn1 was tested, and the Ki was 199 nM.

N[C@@H](COCc1ccccc1)Cc1c[nH]cn1 gave a Ki of 316 nM.

For N[C@@H](CO)Cc1c[nH]cn1, the Ki was 1250 nM.
